The target of assay [1] is T1, Tyrosine-protein kinase ABL1 (Homo sapiens, UniProt P00519). As to the kind of experiment: Inhibition of ABL ACT labeling site in human A-375 cells at 5 uM by KiNativ Profiling analysis relative to control. The assay is classed as cell-based. In outline:
(§1)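 Intact A375 melanoma cells were treated with compound at 5 or 0.5 μM, then lysed. Lysate kinases were labeled with a lysine-reactive ATP or ADP-biotin probe (KiNativ). Inhibition is read as protection of each kinase labeling site from probe labeling.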

Assay [2] addresses T1, Tyrosine-protein kinase ABL1. The assay can be described thus: Inhibition of ABL ACT labeling site in human A-375 cells at 0.5 uM by KiNativ Profiling analysis relative to control. The assay is classed as cell-based. In outline: as §1
The target in assay [3] is Mitogen-activated protein kinase kinase kinase kinase 4 (Homo sapiens, UniProt O95819). As to the kind of experiment: Inhibition of ZC1/HGK (unknown origin) Lys1 labeling site by KiNativ Profiling analysis.
Assay [4] addresses Mitogen-activated protein kinase 10 (Homo sapiens, UniProt P53779). As to the kind of experiment: Inhibition of JNK3 (unknown origin) Lys2 labeling site by KiNativ Profiling analysis.
Assay [5] concerns the target Mitogen-activated protein kinase 14 (Homo sapiens, UniProt Q16539). As to the kind of experiment: Inhibition of p38 alpha (unknown origin) by KiNativ Profiling analysis.
The target of assay [6] is Serine/threonine-protein kinase VRK2 (Homo sapiens) (UniProt Q86Y07). As to the kind of experiment: Inhibition of VRK2 Lys2 labeling site in human A-375 cells at 5 uM by KiNativ Profiling analysis relative to control. The assay is classed as cell-based.
Assay [7] addresses Serine/threonine-protein kinase WNK2 (Homo sapiens) (UniProt Q9Y3S1). As to the kind of experiment: Inhibition of Wnk2 ACT labeling site in human A-375 cells at 5 uM by KiNativ Profiling analysis relative to control. The format is cell-based.
Assay [8] concerns the target Serine/threonine-protein kinase 10 (Homo sapiens) (UniProt O94804). The assay can be described thus: Inhibition of LOK Lys1 labeling site harbouring NKETGALAAAKVIETK in human A-375 cells at 0.05 uM by KiNativ Profiling analysis relative to control. The assay is classed as cell-based.
Assay [9] has as its target Serine/threonine-protein kinase 25 (Homo sapiens) (UniProt O00506). As to the kind of experiment: Inhibition of YSK1 Lys2 labeling site in human A-375 cells at 0.05 uM by KiNativ Profiling analysis relative to control. The format is cell-based.
In assay [10] the target is Serine/threonine-protein kinase 38-like (Homo sapiens) (UniProt Q9Y2H1). The assay can be described thus: Inhibition of NDR2 Lys2 labeling site in human A-375 cells at 0.05 uM by KiNativ Profiling analysis relative to control. The format is cell-based.
For assay [11], the target named is RAF proto-oncogene serine/threonine-protein kinase (Homo sapiens, UniProt P04049). The assay can be described thus: Inhibition of RAF1 Lys2 labeling site in human A-375 cells at 0.05 uM by KiNativ Profiling analysis relative to control. The assay is classed as cell-based.
The target in assay [12] is T2, Ephrin type-B receptor 4 (Homo sapiens) (UniProt P54760).
T2 sequence (whole entry): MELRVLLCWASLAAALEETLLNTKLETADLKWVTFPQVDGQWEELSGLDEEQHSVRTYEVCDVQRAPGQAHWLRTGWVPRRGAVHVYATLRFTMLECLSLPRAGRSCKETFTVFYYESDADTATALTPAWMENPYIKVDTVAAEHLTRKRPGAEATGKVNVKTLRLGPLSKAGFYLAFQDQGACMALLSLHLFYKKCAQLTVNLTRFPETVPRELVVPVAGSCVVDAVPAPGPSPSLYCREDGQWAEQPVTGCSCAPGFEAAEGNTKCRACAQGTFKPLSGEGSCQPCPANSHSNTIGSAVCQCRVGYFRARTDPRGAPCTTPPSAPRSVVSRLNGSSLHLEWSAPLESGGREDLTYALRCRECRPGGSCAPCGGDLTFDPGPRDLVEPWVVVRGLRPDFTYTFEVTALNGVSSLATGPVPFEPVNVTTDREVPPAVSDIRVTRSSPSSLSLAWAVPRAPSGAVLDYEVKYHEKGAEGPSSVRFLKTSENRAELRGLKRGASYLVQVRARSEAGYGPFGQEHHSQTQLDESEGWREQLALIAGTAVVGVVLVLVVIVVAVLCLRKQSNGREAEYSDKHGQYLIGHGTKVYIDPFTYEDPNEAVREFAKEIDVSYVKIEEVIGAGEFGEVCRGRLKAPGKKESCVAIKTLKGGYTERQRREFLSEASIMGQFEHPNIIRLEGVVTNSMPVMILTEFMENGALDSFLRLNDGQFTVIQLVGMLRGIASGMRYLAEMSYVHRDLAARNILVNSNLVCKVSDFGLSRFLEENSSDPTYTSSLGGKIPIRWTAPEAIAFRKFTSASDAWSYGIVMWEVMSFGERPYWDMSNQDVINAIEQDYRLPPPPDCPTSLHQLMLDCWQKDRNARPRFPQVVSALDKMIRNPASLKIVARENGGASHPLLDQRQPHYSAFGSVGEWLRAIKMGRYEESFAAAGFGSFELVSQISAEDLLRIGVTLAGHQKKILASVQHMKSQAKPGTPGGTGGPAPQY
The assay can be described thus: Inhibition of EphB4 ACT labeling site in human Huh-7 cells at 1 uM by KiNativ Profiling analysis relative to control. The assay is classed as cell-based.

Assay [13] has as its target T3, Mitogen-activated protein kinase kinase kinase kinase 2 (Homo sapiens) (UniProt Q12851).
T3 sequence (whole entry): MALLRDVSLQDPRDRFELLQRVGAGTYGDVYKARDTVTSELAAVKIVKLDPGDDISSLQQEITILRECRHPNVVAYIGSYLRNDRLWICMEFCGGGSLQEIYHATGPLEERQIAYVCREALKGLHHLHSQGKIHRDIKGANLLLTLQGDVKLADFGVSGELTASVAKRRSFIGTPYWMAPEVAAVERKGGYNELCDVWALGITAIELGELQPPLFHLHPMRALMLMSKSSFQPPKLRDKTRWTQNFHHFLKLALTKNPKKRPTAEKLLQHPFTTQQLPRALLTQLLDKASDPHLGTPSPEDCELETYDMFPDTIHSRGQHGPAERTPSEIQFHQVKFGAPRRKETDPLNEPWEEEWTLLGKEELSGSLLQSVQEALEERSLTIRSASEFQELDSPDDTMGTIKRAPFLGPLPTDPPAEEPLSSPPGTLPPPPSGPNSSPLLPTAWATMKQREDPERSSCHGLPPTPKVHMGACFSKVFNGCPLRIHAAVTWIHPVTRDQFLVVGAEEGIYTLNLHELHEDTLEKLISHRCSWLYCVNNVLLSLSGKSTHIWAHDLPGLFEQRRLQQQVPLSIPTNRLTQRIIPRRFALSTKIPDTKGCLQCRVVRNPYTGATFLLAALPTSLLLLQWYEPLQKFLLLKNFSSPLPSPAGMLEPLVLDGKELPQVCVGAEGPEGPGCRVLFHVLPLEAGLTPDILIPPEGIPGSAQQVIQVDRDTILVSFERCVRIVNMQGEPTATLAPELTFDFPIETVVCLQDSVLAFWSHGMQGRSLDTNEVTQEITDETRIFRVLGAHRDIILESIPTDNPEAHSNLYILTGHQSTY
The assay can be described thus: Inhibition of MAP4K2 Lys1 labeling site in human Huh-7 cell lysate at 1 uM by KiNativ Profiling analysis relative to control. The assay is classed as subcellular.

A short description of assay [14]: Inhibition of IL-1 induced p38 MAPK phosphorylation level in wild type mouse MEF cells at 500 nM incubated for 1 hr followed by IL-1 stimulation by Western blot analysis relative to control. The format is functional.

Structures are written as SMILES.

From ChEMBL document CHEMBL5696442, “Discovery of type II inhibitors of TGFβ-activated kinase 1 (TAK1) and mitogen-activated protein kinase kinase kinase kinase 2 (MAP4K2)” (J Med Chem, 2015) come the findings set out here.

T1 sequence (P00519 whole entry): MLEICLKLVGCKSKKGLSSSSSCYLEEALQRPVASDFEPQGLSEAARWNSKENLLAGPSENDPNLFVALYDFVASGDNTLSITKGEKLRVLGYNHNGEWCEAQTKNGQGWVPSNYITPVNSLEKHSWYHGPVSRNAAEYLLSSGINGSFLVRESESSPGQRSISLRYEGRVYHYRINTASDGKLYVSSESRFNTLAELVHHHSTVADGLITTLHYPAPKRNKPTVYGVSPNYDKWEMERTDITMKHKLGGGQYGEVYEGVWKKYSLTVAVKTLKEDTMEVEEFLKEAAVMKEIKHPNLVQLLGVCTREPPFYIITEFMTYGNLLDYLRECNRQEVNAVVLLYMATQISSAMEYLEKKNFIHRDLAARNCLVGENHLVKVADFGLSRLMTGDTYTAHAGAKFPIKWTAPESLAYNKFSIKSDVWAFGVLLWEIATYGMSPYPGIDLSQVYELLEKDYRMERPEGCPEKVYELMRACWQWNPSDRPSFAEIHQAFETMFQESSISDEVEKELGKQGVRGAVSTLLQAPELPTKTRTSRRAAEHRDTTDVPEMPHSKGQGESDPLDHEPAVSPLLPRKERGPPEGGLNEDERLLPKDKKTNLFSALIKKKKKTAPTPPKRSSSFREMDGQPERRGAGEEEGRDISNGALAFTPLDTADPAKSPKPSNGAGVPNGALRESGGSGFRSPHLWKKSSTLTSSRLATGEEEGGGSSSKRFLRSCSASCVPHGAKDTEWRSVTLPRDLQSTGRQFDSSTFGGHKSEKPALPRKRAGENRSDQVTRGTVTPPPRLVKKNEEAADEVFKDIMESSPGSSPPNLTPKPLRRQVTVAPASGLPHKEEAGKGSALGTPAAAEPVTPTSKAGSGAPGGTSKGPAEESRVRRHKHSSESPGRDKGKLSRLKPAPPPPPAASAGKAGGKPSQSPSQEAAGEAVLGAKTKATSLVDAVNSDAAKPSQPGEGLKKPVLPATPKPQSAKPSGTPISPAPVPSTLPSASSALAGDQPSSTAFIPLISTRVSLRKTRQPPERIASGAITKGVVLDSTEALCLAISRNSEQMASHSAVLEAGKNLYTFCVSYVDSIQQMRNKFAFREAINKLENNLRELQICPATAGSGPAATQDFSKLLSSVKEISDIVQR
Sequence of Mitogen-activated protein kinase kinase kinase kinase 4 (O95819 whole entry): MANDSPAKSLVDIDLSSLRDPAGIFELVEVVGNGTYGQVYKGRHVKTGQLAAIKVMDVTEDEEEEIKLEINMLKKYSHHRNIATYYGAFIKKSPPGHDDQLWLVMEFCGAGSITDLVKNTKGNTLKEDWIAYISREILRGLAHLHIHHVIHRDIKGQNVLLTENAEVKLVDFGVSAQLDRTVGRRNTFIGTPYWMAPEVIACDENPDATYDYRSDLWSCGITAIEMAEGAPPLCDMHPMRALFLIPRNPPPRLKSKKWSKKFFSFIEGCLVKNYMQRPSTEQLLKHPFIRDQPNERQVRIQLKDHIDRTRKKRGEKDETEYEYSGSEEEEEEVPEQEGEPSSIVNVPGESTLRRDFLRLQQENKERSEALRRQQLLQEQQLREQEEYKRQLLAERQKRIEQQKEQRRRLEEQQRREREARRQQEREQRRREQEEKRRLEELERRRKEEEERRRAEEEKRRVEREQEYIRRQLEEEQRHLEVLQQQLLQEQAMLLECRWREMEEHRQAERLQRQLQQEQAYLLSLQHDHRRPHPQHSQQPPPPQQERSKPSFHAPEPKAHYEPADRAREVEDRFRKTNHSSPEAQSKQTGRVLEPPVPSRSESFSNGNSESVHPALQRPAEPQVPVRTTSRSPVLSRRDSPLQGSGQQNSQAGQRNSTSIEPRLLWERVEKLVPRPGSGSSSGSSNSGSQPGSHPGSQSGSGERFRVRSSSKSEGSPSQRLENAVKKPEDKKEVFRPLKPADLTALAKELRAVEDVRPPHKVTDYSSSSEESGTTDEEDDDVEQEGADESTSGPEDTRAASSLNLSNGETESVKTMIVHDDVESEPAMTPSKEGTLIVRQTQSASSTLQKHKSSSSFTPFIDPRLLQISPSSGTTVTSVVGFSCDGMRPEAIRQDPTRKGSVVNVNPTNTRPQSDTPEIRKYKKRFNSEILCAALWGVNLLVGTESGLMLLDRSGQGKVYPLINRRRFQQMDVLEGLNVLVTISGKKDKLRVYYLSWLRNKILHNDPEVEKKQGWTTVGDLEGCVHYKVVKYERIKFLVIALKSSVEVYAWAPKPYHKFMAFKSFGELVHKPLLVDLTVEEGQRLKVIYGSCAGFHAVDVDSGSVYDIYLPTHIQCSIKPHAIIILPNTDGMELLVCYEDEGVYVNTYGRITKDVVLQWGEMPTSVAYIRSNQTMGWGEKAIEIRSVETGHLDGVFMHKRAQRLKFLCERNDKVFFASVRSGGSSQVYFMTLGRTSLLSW
Sequence of Serine/threonine-protein kinase WNK2 (Homo sapiens) (Q9Y3S1 whole entry): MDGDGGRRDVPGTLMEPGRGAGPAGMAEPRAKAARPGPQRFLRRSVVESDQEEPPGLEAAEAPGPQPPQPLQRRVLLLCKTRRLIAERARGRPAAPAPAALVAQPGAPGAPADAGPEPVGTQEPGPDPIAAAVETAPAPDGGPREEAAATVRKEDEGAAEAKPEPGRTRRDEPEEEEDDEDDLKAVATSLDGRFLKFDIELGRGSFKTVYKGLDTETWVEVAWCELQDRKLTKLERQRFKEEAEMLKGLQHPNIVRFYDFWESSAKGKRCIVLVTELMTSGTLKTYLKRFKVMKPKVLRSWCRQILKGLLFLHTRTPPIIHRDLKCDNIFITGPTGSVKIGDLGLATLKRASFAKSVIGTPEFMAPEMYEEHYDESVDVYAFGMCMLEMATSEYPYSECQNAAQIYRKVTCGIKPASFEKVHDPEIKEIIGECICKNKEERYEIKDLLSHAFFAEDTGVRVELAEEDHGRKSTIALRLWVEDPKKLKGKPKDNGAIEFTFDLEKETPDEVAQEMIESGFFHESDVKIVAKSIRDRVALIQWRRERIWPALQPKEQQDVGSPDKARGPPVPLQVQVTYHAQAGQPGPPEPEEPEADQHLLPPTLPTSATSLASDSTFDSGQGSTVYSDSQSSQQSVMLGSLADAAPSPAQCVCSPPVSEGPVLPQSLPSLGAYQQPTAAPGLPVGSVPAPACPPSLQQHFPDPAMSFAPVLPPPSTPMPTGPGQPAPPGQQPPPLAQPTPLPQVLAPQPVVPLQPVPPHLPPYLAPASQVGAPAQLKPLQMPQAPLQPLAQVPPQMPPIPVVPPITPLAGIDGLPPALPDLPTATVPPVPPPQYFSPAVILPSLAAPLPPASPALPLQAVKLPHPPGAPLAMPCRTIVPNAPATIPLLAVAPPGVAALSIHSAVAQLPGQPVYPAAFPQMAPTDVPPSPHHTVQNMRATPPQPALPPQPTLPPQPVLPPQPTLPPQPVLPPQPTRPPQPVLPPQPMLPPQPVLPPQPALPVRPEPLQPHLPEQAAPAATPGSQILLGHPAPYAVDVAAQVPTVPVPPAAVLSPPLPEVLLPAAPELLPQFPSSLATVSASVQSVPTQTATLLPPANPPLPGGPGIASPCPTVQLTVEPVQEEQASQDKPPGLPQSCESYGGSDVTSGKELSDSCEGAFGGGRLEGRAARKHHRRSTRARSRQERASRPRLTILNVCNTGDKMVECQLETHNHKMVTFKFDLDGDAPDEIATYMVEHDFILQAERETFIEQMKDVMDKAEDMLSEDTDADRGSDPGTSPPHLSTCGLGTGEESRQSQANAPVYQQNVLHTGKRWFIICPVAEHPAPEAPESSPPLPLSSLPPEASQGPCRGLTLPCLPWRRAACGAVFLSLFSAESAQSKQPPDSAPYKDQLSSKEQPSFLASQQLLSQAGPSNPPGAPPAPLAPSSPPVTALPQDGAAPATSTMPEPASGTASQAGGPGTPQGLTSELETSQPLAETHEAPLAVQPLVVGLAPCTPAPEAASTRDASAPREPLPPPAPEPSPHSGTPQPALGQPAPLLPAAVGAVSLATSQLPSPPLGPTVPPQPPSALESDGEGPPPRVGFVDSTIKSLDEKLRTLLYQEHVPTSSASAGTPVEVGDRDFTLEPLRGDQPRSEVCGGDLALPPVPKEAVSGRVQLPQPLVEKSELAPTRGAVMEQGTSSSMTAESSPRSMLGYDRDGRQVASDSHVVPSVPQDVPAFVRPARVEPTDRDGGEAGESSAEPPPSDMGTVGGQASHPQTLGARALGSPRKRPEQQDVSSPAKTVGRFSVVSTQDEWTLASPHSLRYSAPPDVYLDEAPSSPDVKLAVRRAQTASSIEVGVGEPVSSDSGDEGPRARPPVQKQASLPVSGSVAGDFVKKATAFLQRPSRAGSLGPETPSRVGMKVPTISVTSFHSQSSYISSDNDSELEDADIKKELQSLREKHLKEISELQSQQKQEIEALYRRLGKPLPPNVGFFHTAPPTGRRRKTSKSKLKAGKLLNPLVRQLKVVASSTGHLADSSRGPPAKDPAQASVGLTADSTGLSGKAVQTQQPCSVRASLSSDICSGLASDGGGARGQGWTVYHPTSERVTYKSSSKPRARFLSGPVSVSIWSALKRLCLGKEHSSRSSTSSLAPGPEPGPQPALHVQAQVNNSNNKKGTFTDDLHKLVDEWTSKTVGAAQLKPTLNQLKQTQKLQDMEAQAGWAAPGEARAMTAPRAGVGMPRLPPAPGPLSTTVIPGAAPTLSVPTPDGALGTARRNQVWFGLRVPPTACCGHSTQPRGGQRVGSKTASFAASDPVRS
Sequence of Serine/threonine-protein kinase 38-like (Homo sapiens) (Q9Y2H1 2-464 limits assumed): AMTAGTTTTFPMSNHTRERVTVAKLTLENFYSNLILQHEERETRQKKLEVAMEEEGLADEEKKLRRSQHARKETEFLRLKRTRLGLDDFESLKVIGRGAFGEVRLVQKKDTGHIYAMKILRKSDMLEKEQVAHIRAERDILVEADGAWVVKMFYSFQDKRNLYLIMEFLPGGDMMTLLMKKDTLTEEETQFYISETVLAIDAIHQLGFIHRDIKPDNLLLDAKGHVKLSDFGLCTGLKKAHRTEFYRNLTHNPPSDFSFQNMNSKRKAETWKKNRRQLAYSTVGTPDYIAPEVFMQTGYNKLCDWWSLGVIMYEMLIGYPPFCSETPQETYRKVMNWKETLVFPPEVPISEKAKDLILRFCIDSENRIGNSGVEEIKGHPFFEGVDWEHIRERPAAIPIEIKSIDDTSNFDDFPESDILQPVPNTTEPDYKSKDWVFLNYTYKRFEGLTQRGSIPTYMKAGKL

One may read the inhibition as the relative decrease from the control value, in per cent. The term IC50 denotes the midpoint of a concentration-inhibition curve. A low value points to greater potency. Turning to `CCN1CCN(Cc2ccc(NC(=O)c3ccc(C)c(/C=C/c4cnc5[nH]ccc5c4OC)c3)cc2C(F)(F)F)CC1`, the inhibition in [1] is above 98%; in assay [2] it was above 98%; in [6], 21.5%; in assay [7] it was -4.5%; in assay [8], 34.5%; in assay [9] it was 9.1%. The inhibition in [10] came out at 11.6%; in assay [11], 63.7%. In addition, the IC50 was 9.75 µM in assay [3], above 10 µM in assay [4] and 238 nM in [5].
As to `CCN1CCN(Cc2ccc(NC(=O)c3ccc(C)c(Oc4ccnc5[nH]ccc45)c3)cc2C(F)(F)F)CC1`, the inhibition in assay [1] is above 98%; in [2], above 98%; in [6], 12.7%; in assay [7] it was 14.4%; in [8], 47.2%; in [9] it was -0.7%. Also, the inhibition worked out at 14.8% in assay [10], 69.8% in assay [11] and 12.1% in assay [12]. In addition, the IC50 in assay [3] was 3.25 µM; in assay [4] it was above 10 µM; in assay [5], 102 nM.
Take `CNc1cc(Oc2cc(C(=O)Nc3cc(-n4cnc(C)c4)cc(C(F)(F)F)c3)ccc2C)ncn1`: the inhibition in [13] is 79.7%. Also, the inhibition at 0.5 µM in [14] amounted to 50%.
On to `CNc1cc(Oc2cc(C(=O)Nc3cc(N4CCN(C)CC4)cc(C(F)(F)F)c3)ccc2C)ncn1`, for which the inhibition in assay [13] was 85.3%; in assay [12] it was 75.4%. Also, the inhibition at 0.5 µM in assay [14] was 50%.
